The source of these data is ChEMBL document CHEMBL4680165, “β-Lactams with antiproliferative and antiapoptotic activity in breast and chemoresistant colon cancer cells” (Eur J Med Chem, 2020).

One data set relates to MCF7. The experiment in a line: Antiproliferative activity against human MCF7 cells assessed as reduction in cell viability after 72 hrs by alamar blue assay. Format: functional, cell-based. As to conditions: MCF7, 72 h. In outline:
(§1)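 Cells seeded at 5 x 10^3/well (MCF-7) or 1 x 10^4/well (HT-29, HEK-293T) and treated after 24 h with serial dilutions (0.001-100 µM) in 1% v/v ethanol vehicle. Alamar Blue 10% v/v added at 72 h, then 3-5 h at 37 °C in the dark; fluorescence ex 530/em 590 nm. Viability relative to vehicle; IC50 from dose-response curves; mean of three experiments in triplicate.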

Another data set deals with HT-29. Put plainly: Antiproliferative activity against human HT-29 cells assessed as reduction in cell viability after 72 hrs by alamar blue assay. Format: functional, cell-based. As to conditions: HT-29, 72 h. In outline: as §1
In general terms: Resazurin is reduced to fluorescent resorufin, in cell work by metabolically active cells.

The nature of data set [1]: Selectivity index, ratio of IC50 for human MCF7 cells to IC50 for human HT-29 cells assessed as reduction in cell viability after 72 hrs by alamar blue assay. Format: functional.
The species named for another data set is Bos taurus. Put plainly: Inhibition of bovine brain tubulin polymerization at 10 uM measured at 30 sec interval for 30 mins in presence of GTP by turbidimetry-based spectrophotometric method.
The target in another data set is Tubulin (Homo sapiens) (UniProt P68371+Q9H4B7+P0DPH7+P68366+Q13509+Q71U36+P04350+Q3ZCM7+P07437+P68363+Q9BQE3+Q6PEY2+Q13885+Q9BVA1+Q9BUF5). Put plainly: Binding affinity to tubulin in human MCF7 cells assessed as inhibition of tubulin-EBI adduct formation preincubated for 2 hrs followed by EBI addition and measured after 1.5 hrs by Western blotting analysis. Particulars: time 3.5 hrs. Type of data set: cell-based. In a few lines: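 MCF-7 cells (5 × 10^4/well) were incubated overnight, then given vehicle (0.1% v/v ethanol) or compound at 10 µM for 2 h. Selected wells then received EBI (100 µM) for 1.5 h. Cells were washed in ice-cold PBS, lysed in Laemmli buffer and run on SDS-PAGE. Blots were probed for β-tubulin and the β-tubulin–EBI adduct, with GAPDH as loading control. Three independent experiments.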
(In general: A western blot detects proteins with antibodies after separation by electrophoresis.)

The subject of data set [2] is UDP-glucuronosyltransferases (UGTs). Put plainly: Metabolic stability in human liver microsomes assessed as UGT-mediated N-glucuronidation by measuring half life at 3 uM measured up to 45 mins by LC-MS/MS analysis. As to conditions: microsomes, 0.75 h, 3 µM. Format: ADME. In outline:
(§2)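 Pooled human liver microsomes (0.5 mg/mL protein final) with alamethicin (25 µg/mg) in 0.1 M phosphate pH 7.4, compound 3 µM final (0.25% DMSO), preincubated 37 °C. Reaction started with UDPGA (1 mM final). Sampled at 0, 5, 15, 30, 45 min into methanol, analysed by LC-MS/MS. Minus-UDPGA control run 45 min. Single incubations; t½ and CLint taken from the elimination rate constant.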
(Microsomes from liver hold many membrane-bound enzymes, among them those of drug oxidation.)

For data set [3] the test system is unchanged. Put plainly: Metabolic stability in human liver microsomes assessed as UGT-mediated N-glucuronidation by measuring intrinsic clearance at 3 uM measured up to 45 mins by LC-MS/MS analysis. Particulars: microsomes, 0.75 h, 3 µM. Type of data set: ADME. In a few lines:
as §2

The structures appear in SMILES notation. Calls of active or inactive are those of the source. The calls are words filed in the database; no cut-off is given here.

`COc1ccc(/C=C\c2cc(OC)c(OC)c(OC)c2)cc1O` [COMBRETASTATIN A4]: the half-inhibitory concentration (IC50) – broadly, the point on the concentration scale where inhibition reaches its midpoint – with MCF7 came out at 0.004 µM; in the data set with HT-29 it was 4.17 µM. The “Ratio IC50” value in data set [1] was found to be 0.001. In addition, the inhibition result in the data set listed under Bos taurus is “Active”. On Tubulin (Homo sapiens), the outcome was Active. For the same compound, the t1/2 in data set [2] worked out at 2.71 min. In addition, the CLH in data set [3] amounted to 645 µL/min/mg.
